The species named for experiment [1] is Cavia porcellus. The experiment in a line: Compound was measured for open epicutaneous test on sensitized guinea pig after sensitization of compound (Acetic acid 3-methylene-2-oxo-1-oxa-spiro[4.5]dec-4-yl ester). Type of experiment: functional. A digest of the protocol:
(§1)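 Female Albino Himalayan spotted guinea pigs (300-500 g) sensitized by FCAT: hapten emulsified in Freund's complete adjuvant, 0.1 mL intradermal in shaved nuchal region, three injections on alternate days. After 2-week rest, 25 μL of 2% lactone in CH2Cl2 (others at same molar concentration) applied to 2-cm² area of shaved flank. Read at 24 h, scale 0-3.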

Experiment [2] is filed under the species Cavia porcellus. The experiment in a line: Compound was measured for open epicutaneous test on sensitized guinea pig after sensitization of compound (Acetic acid 4-methylene-5-oxo-tetrahydro-furan-3-yl ester). The format is functional. A digest of the protocol: as §1
The species named for experiment [3] is Cavia porcellus. Kind of experiment: Compound was measured for open epicutaneous test on sensitized guinea pig after sensitization of compound itself. The format is functional. In a few lines:
as §1

Experiment [4] is filed under the species Cavia porcellus. Kind of experiment: Compound was measured for open epicutaneous test on sensitized guinea pig after sensitization of compound (3-Methylene-1-oxa-spiro[4.5]decan-2-one). Type of experiment: functional. In a few lines: as §1
For experiment [5], the species on record is Cavia porcellus. The experiment in a line: Compound was measured for open epicutaneous test on sensitized guinea pig after sensitization of compound (4-Hydroxy-3-methylene-1-oxa-spiro[4.5]decan-2-one). Type of experiment: functional. In a few lines: as §1
The species named for experiment [6] is Cavia porcellus. Kind of experiment: Compound was measured for open epicutaneous test on sensitized guinea pig after sensitization of compound (4-Hydroxy-3-methylene-dihydro-furan-2-one). The format is functional. In a few lines:
as §1

The species entered for experiment [7] is Cavia porcellus. The experiment in a line: Compound was measured for open epicutaneous test on sensitized guinea pig after sensitization of compound (3-Methylene-1-oxa-spiro[4.5]decan-2-one) average skin reaction. Type of experiment: functional. In a few lines:
as §1

The species named for experiment [8] is Cavia porcellus. The experiment in a line: Compound was measured for open epicutaneous test on sensitized guinea pig after sensitization of compound (4-Hydroxy-3-methylene-1-oxa-spiro[4.5]decan-2-one). average skin reaction. The format is functional. In a few lines: as §1
For experiment [9], the species on record is Cavia porcellus. The experiment in a line: Compound was measured for open epicutaneous test on sensitized guinea pig after sensitization of compound (4-Hydroxy-3-methylene-dihydro-furan-2-one) average skin reaction. The format is functional. In a few lines:
as §1

The species named for experiment [10] is Cavia porcellus. The experiment in a line: Compound was measured for open epicutaneous test on sensitized guinea pig after sensitization of compound (Acetic acid 4-methylene-5-oxo-tetrahydro-furan-3-yl ester) average skin reaction. The format is functional. A digest of the protocol: as §1
For experiment [11], the species on record is Cavia porcellus. Kind of experiment: Compound was measured for open epicutaneous test on sensitized guinea pig after sensitization of compound 1a.

As for `C=C1C(=O)OC[C@@H]1O`, the Sensitized animals in experiment [1] is reported as 0; in experiment [2], 6; in experiment [3], 6; in [4], 0; in experiment [5], 0; in experiment [6], 6.

On to `C=C1C(=O)OC2(CCCCC2)[C@@H]1OC(C)=O`, for which the Average skin reaction in experiment [7] is 1.7; in experiment [8], 1.8; in experiment [9], 0; in experiment [1], 3; in experiment [10], 0; in experiment [11], 0. Further, the Sensitized animals in experiment [1] amounted to 6; in [2], 0; in experiment [3], 6; in experiment [4], 6; in experiment [5], 6; in experiment [6] it was 0.

On to `C=C1C(=O)OC2(CCCCC2)[C@@H]1O`, for which the Average skin reaction in experiment [7] is listed as 0.4; in [8], 0.7; in experiment [9], 0; in experiment [1] it was 0.5; in experiment [10] it was 0; in experiment [11], 0. Besides, the Sensitized animals in experiment [1] was 6; in experiment [2], 0; in [3], 0; in [4], 6; in [5], 6; in experiment [6], 0.

`C=C1C(=O)OC[C@@H]1OC(C)=O`: the Average skin reaction in experiment [7] was 0; in experiment [8] it was 0; in experiment [9] it was 0.3; in [1] it was 0; in experiment [10], 0.8; in [11] it was 0.4. Further, the Sensitized animals in experiment [1] came out at 0; in experiment [2], 6; in experiment [3] it was 6; in experiment [4] it was 0; in experiment [5] it was 0; in experiment [6], 4.

`C=C1CC2(CCCCC2)OC1=O`: the Average skin reaction came to 1.2 in [7]; 1.7 in [8]; 0 in [9]; 0.8 in experiment [1]; 0 in [10]; 0 in [11]. The Sensitized animals in experiment [1] is recorded as 6; in experiment [2], 0; in [3], 0; in experiment [4], 6; in experiment [5], 6; in experiment [6] it was 0.

With `C=C1CCOC1=O` [TULIPALINE A], the Average skin reaction in [7] is recorded as 0; in experiment [8], 0; in [9], 1.1; in experiment [1] it was 0; in experiment [10], 1.1; in experiment [11], 2. Further, the Sensitized animals is reported as 0 in experiment [1]; 6 in [2]; 6 in experiment [3]; 0 in experiment [4]; 0 in experiment [5]; 6 in experiment [6].

The record behind these values is ChEMBL document CHEMBL1123191, “Allergenic alpha-methylene-gamma-butyrolactones. Study of the capacity of beta-acetoxy- and beta-hydroxy-alpha-methylene-gamma-butyrolactones to induce allergic contact dermatitis in guinea pigs” (1986).
